Assay results from different studies.
Each line is one published result; the experiments were not run side by side.
Effect on: cell growth or viability

SMILES | cell line | method | time | IC50 [µM]
O=C(c1ccccc1)c1cc2c(-c3ccccc3)c(O)ccc2o1 | L1210 | – | 48 h | 37
COc1cc([C@@H]2c3cc4c(cc3[C@@H](O[C@@H]3O[C@@H]5CO[C@@H](c6cccs6)O[C@H]5[C@H](O)[C@H]3O)[C@H]3COC(=O)[C@H]23)OCO4)cc(OC)c1O | GISTT1 | resazurin | 72 h | > 1
NC(=O)c1ccc2c(c1)C(=O)CCc1ccccc1C(=O)N2 | L6 | – | – | > 340
CC(C)=CCC/C(C)=C/COc1ccc2ccc(=O)oc2c1 | COLO 205 | MTT | 24 h | 55.1
CC(C)[C@H](N)c1nc2cc(N3CCNCC3)sc2c(=O)[nH]1 | COLO 205 | MTT | – | > 10
COc1cc(-c2oc3cc(O)cc(O)c3c(=O)c2O)ccc1O | SCaBER | ATP luminescence | 72 h | 43.2
N[C@@H](CC(=O)N1CCN(C(c2ccc(F)cc2)c2ccc(F)cc2)CC1)C(=O)N1Cc2ccccc2C1 | RS4-11 | ATP luminescence | 24 h | 28.3
COc1ccc2c(c1)C(=O)CCc1ccccc1C(=O)N2 | L6 | – | – | 47
O=c1[nH]cc(F)c(=O)[nH]1 | L1210 | – | 48 h | 0.49
COc1cc([C@@H]2c3cc4c(cc3[C@@H](O[C@@H]3O[C@@H]5CO[C@@H](C)O[C@H]5[C@H](O)[C@H]3O)[C@H]3COC(=O)[C@H]23)OCO4)cc(OC)c1O | GISTT1 | resazurin | 72 h | > 1
O=C1Nc2ccc(S(F)(F)(F)(F)F)cc2C(=O)CCc2ccccc21 | L6 | – | – | 2.8
COc1ccc(C(=O)c2cc3c(-c4ccccc4)c(OC)ccc3o2)cc1 | L1210 | – | 48 h | 2.8
Nc1nc(F)nc2c1ncn2[C@@H]1O[C@H](COP(=O)(O)O)[C@@H](O)[C@@H]1O | GISTT1 | resazurin | 72 h | > 1
CC(C)C[C@H](NC(=O)[C@H](Cc1ccccc1)NC(=O)c1cnccn1)B(O)O | NCI-H1838 | ATP luminescence | – | 0.053
Nc1nc(Cl)nc2c1ncn2[C@@H]1O[C@H](CO)[C@@H](O)[C@@H]1F | GISTT1 | resazurin | 72 h | > 1
COc1cc2ccc(=O)oc2cc1OC | COLO 205 | MTT | 72 h | > 100
CCC(=O)Nc1cc(Nc2nc(N3CCc4sccc4C3)c3cccnc3n2)c(OC)cc1N1CCN(CCO)CC1 | NCI-H460 | MTT | – | > 50
CC(C)[C@H](N)c1nc2cc(-c3ccnc(Cl)c3)sc2c(=O)[nH]1 | COLO 205 | MTT | – | 1.6
O=C(O)c1ccc2c(c1)C(=O)CCc1ccccc1C(=O)N2 | L6 | – | – | 220
C=C[C@H]1C[N@@]2CC[C@H]1C[C@@H]2[C@@H](O)c1ccnc2ccc(OC)cc12 | MDCK-II | MTT | 48 h | 267

SMILES | cell line | method | time | IC50 [µM]
COc1ccc2oc(C(=O)c3ccccc3)cc2c1-c1ccccc1 | L1210 | – | 48 h | > 50
COc1cc(NS(C)(=O)=O)ccc1Nc1c2ccccc2nc2ccccc12 | GISTT1 | resazurin | 72 h | 0.31
CCOC(=O)c1ccc2c(c1)C(=O)CCc1ccccc1C(=O)N2 | L6 | – | – | 15
COc1ccccc1C(=O)c1cc2c(-c3ccccc3)c(O)ccc2o1 | L1210 | – | 48 h | > 50
O=C1Nc2ccccc2C(=O)CCCc2ccccc21 | L6 | – | – | 130
CCC(=O)Nc1cc(Nc2nc(N3CCc4sccc4C3)c3cccnc3n2)c(OC)cc1N1CCOCC1 | NCI-H460 | MTT | – | > 50
COc1cc(OC)cc(C(=O)c2cc3c(-c4ccccc4)c(O)ccc3o2)c1 | L1210 | – | 48 h | 19
Cc1ccc(-c2cc(COCc3ccc(C(C)C)cc3)c3cccnc3c2O)cc1 | MDA-MB-453 | MTS | 72 h | 0.9
CC(C)C[C@H](NC(=O)[C@H](Cc1ccccc1)NC(=O)c1cnccn1)B(O)O | GISTT1 | resazurin | 72 h | < 0.07
O=C1C(=Cc2ccccc2)CN(C(=O)c2ccc(C(=O)N3CC(=Cc4ccccc4)C(=O)C(=Cc4ccccc4)C3)cc2)CC1=Cc1ccccc1 | L1210 | – | – | > 500
CCN1CCN(c2ccc(Nc3cc(N(C)C(=O)Nc4c(Cl)c(OC)cc(OC)c4Cl)ncn3)cc2)CC1 | MDA-MB-453 | ATP luminescence | 96 h | > 1
O=C1CCc2ccccc2CC(=O)c2ccccc2N1 | L6 | – | – | > 380
COc1cc(OC)cc(C(=O)c2cc3c(-c4ccccc4)c(OC)ccc3o2)c1 | L1210 | – | 48 h | > 50
CCN1C(=O)N(c2c(F)c(OC)cc(OC)c2F)Cc2cnc3[nH]c(CN4CCOCC4)cc3c21 | MDA-MB-453 | ATP luminescence | 96 h | 0.0764
O=c1c(O)c(-c2cc(O)c(O)c(O)c2)oc2cc(O)cc(O)c12 | SCaBER | ATP luminescence | 72 h | 30.3
CCC1=C[C@@H]2CN(C1)Cc1c([nH]c3ccccc13)[C@@](C(=O)OC)(c1cc3c(cc1OC)N(C)[C@H]1[C@@](O)(C(=O)OC)[C@H](OC(C)=O)[C@]4(CC)C=CCN5CC[C@]31[C@@H]54)C2 | GISTT1 | resazurin | 72 h | 0.23
O=C1Nc2ccccc2C(=O)CCc2ccc(F)cc21 | L6 | – | – | 110
CC(=O)[C@]1(O)Cc2c(O)c3c(c(O)c2[C@@H](O[C@H]2C[C@H](N)[C@H](O)[C@H](C)O2)C1)C(=O)c1ccccc1C3=O | GISTT1 | resazurin | 72 h | 0.1
O=[N+]([O-])c1ccc(Cn2cc(Cn3c4ccccc4c4nc5ccccc5nc43)nn2)cc1 | INS1 | MTT | 24 h | > 100
